Activity calls are given as the source filed them. The rule behind the calls is not given here.
Tests used:
[1] = system: MV4-11; assay: Induction of apoptosis in human MV4-11 cells assessed as necrotic cells at 10 x GI50 concentration incubated for 48 hrs by annexin V-FITC and propidium iodide staining based flow cytometry (reference value: 0.45 %); assay type: functional
[2] = system: U-937; assay: Induction of apoptosis in human U937 cells assessed as early apoptotic cells at 5 x GI50 concentration incubated for 24 hrs by annexin V-FITC and propidium iodide staining based flow cytometry (Rvb =1.81 %); assay type: functional
[3] = system: U-937; assay: Antiproliferative activity against human U-937 cells harboring wild type/low FLT3 assessed as reduction in cell viability after 72 hrs by resazurin assay; assay type: functional
Procedure, shortened: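 Cells seeded and pre-incubated 24 h at 37 °C, 5% CO2, then given a five-fold dilution series of compound (from 10 mM DMSO stock) in medium, in triplicate. Resazurin added after 72 h exposure, 4 h in dark at 37 °C. Fluorescence read at 570/585 nm, normalised to DMSO vehicle. GI50 by non-linear regression; mean ± SD of at least two replicates.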

[4] = biological target: Receptor-type tyrosine-protein kinase FLT3 (Homo sapiens) (UniProt P36888); assay: Inhibition of FLT3-mediated signalling pathway in human MV4-11 cells assessed as inhibition of ERK phosphorylation upto 20 x GI50 concentration incubated for 6 hrs by western blot analysis; assay type: cell-based
Procedure, shortened: (§1)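 Cells lysed in phosphate lysis buffer with protease inhibitors and protein quantified. Western blots probed phospho and total STAT5, AKT, ERK, S6RP and eIF4E, plus full-length and cleaved PARP and caspase-3, with β-actin as loading control. At least two independent experiments.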

[5] = biological target: Receptor-type tyrosine-protein kinase FLT3 (Homo sapiens) (UniProt P36888); assay: Inhibition of FLT3-mediated signalling pathway in human U-937 cells assessed as inhibition of ERK phosphorylation upto 20 x GI50 concentration incubated for 6 hrs by western blot analysis; assay type: cell-based; procedure, shortened: as §1

Sequence of Receptor-type tyrosine-protein kinase FLT3 (Homo sapiens) (P36888 whole entry): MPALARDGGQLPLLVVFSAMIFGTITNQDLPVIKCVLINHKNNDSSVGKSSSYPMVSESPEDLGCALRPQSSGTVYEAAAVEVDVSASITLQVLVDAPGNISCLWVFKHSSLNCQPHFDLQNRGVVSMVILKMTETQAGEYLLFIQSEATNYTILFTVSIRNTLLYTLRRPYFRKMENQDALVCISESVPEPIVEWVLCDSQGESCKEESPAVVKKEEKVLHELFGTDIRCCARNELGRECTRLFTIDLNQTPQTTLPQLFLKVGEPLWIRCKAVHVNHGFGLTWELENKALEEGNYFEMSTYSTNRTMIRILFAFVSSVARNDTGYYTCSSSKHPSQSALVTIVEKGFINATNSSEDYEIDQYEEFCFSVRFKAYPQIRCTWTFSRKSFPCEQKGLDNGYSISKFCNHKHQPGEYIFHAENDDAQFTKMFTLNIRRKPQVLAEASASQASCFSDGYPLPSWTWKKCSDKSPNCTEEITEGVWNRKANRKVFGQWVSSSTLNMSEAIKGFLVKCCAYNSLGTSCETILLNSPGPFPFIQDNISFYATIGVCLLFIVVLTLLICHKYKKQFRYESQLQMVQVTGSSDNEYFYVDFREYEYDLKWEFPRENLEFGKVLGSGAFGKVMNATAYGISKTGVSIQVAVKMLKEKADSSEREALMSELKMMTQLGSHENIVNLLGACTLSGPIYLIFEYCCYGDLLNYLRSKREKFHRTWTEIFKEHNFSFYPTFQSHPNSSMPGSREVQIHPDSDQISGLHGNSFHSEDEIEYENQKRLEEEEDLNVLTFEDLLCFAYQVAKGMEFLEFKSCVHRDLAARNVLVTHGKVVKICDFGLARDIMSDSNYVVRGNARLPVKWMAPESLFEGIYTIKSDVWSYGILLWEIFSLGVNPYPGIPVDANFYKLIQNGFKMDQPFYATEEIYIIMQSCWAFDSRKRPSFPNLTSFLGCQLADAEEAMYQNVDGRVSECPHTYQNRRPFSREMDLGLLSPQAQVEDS

GI50 [3]: > 10 µM
inhibition [4]: Active
inhibition [5]: Active
Compound: CC(=O)N1CCN(c2ccc(Nc3nccc(-c4cn(C)c5ncccc45)n3)cc2)CC1
Activity [1]: 1.48%
Activity [2]: 2.15%
